Results reported in ChEMBL document CHEMBL5329211, “Selective isoxazolopyrimidine PAT1 (SLC26A6) inhibitors for therapy of intestinal disorders” (RSC Med Chem, 2023).
The source made the active and inactive calls. The calls are words filed in the database; no cut-off is given here.

Legend:
[1] = biological target: T1, Solute carrier family 26 member 9 (Homo sapiens) (UniProt Q7LBE3); test: Inhibition of SLC26A9 (unknown origin) expressed in rat FRT cells coexpressing YFP halide-sensing protein assessed as iodide-chloride exchange at 25 uM incubated for 2 sec by fluorescence quenching analysis; format: cell-based
T1 sequence (whole entry): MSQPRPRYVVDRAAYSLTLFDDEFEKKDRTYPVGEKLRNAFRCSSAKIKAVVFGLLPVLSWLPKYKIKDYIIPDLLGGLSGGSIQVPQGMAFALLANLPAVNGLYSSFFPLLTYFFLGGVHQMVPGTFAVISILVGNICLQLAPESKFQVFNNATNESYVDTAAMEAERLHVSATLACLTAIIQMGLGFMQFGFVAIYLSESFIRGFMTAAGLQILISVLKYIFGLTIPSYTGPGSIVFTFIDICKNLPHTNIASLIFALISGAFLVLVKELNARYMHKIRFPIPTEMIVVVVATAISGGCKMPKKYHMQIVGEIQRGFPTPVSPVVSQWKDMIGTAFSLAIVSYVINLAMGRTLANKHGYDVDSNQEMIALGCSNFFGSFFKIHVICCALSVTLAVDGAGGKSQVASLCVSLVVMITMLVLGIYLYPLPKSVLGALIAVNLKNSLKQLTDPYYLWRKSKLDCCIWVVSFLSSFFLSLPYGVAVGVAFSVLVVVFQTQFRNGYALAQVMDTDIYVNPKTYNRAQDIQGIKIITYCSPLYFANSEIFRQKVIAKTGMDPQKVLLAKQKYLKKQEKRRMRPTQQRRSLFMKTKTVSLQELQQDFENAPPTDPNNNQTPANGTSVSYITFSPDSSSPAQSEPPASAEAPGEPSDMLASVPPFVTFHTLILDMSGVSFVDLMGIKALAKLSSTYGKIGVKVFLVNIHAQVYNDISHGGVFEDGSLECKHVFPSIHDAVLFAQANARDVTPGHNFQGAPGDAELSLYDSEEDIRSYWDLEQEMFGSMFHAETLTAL

Pendrin (Homo sapiens) = biological target: T2, Pendrin (Homo sapiens) (UniProt O43511); test: Inhibition of SLC26A4 (unknown origin) expressed in rat FRT cells coexpressing YFP halide-sensing protein assessed as iodide-chloride exchange at 25 uM incubated for 2 sec by fluorescence quenching analysis; format: cell-based
T2 sequence (whole entry): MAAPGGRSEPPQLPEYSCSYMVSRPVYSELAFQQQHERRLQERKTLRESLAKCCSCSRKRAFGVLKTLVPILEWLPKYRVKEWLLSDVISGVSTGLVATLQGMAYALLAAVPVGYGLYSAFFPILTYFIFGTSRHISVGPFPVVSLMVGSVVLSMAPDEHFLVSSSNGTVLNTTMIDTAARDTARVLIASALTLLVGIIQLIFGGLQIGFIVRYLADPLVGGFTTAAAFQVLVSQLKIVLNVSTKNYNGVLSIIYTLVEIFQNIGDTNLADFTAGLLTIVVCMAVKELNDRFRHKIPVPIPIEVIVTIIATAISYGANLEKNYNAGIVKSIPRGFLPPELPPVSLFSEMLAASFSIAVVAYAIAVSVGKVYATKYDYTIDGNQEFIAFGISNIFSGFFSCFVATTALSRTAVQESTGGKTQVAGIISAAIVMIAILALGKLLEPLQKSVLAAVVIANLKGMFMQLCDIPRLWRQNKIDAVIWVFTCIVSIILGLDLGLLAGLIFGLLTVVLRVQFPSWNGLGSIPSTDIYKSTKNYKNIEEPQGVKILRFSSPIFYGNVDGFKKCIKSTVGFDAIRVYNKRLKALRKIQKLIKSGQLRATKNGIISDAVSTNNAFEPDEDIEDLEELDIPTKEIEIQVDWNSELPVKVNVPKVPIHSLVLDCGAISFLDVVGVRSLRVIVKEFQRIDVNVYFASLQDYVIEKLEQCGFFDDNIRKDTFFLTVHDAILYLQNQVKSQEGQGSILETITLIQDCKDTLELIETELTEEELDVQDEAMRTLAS

Mus musculus [2] = test: In vivo inhibition of PAT1 in intestinal closed-loop CD-1 mouse model harboring CFTR delF508/delF508 mutant assessed as reduction in loop weight/length ratio in ileum measured for 30 mins; format: functional, organism-based
Outline: (§1)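 Mice (wild-type CD1 or homozygous F508del CF, 10-16 wk, both sexes) fasted 24 h with free access to 5% dextrose water. Under isoflurane at 36-38 °C, 2-3 ileal loops (2-3 cm) were tied off and injected with 100 µL PBS pH 7.4 containing 30 µM inhibitor, 10 µM tenapanor or 0.1% DMSO vehicle. Loops removed at 0 or 30 min in separate mice; length and weight measured for fluid absorption. One-way ANOVA with Newman-Keuls.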

[3] = biological target: Solute carrier family 26 member 6 (Mus musculus) (UniProt Q8CIW6); test: Inhibition of SLC26A6 (unknown origin) expressed in rat FRT cells coexpressing YFP halide-sensing protein assessed as iodide-chloride exchange incubated for 2 sec by fluorescence quenching analysis
Solute carrier family 26 member 6 (Mus musculus), sequence (Q8CIW6 whole entry, looked up): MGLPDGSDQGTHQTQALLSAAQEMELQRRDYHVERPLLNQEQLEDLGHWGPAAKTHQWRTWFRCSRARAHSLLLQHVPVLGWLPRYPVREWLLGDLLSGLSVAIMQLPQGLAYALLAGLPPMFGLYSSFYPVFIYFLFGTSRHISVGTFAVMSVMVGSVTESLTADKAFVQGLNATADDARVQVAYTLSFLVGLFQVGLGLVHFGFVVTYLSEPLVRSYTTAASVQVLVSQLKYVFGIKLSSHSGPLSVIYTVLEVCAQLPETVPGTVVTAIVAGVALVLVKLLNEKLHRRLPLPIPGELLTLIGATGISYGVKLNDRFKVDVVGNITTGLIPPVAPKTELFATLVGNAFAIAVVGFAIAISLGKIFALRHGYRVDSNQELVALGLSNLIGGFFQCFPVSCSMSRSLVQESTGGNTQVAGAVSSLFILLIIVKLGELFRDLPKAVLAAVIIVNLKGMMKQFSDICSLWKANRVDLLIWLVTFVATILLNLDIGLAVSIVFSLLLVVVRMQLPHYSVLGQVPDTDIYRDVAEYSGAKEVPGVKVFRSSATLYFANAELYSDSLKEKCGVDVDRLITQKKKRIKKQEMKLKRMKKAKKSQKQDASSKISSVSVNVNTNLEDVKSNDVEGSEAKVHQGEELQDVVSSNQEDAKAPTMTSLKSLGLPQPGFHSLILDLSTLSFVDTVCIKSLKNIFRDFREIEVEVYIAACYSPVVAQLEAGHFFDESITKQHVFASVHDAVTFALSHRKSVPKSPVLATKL

Mus musculus [4] = test: In vivo inhibition of PAT1 in intestinal closed-loop CD-1 mouse model assessed as reduction in loop fluid volume in ileum measured for 30 mins; format: functional, organism-based; outline: as §1
[5] = biological target: T3, Chloride anion exchanger (Homo sapiens) (UniProt P40879); test: Inhibition of SLC26A3 (unknown origin) expressed in rat FRT cells coexpressing YFP halide-sensing protein assessed as iodide-chloride exchange at 25 uM incubated for 2 sec by fluorescence quenching analysis; format: cell-based
T3 sequence (whole entry): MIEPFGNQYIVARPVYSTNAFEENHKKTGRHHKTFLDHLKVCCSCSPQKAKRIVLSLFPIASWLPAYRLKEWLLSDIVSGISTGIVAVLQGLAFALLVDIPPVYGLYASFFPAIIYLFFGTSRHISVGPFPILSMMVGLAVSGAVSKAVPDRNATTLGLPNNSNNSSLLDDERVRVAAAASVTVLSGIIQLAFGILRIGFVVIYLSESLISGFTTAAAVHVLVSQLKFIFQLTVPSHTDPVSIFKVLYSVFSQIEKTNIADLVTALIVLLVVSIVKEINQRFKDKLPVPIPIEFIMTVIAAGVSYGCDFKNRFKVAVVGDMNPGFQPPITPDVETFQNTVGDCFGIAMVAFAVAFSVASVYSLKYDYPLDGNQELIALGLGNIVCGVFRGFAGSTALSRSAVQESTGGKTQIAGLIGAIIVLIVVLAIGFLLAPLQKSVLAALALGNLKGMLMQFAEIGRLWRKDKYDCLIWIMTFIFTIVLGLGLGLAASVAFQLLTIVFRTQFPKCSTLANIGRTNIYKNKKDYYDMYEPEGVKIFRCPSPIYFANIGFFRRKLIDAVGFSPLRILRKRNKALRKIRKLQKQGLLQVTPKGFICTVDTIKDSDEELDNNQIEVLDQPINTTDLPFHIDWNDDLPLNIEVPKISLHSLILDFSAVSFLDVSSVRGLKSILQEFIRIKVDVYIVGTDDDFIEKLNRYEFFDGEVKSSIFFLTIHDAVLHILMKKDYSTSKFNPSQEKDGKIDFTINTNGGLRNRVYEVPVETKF

[6] = biological target: Cystic fibrosis transmembrane conductance regulator (Homo sapiens) (UniProt P13569); test: Inhibition of CFTR (unknown origin)
Cystic fibrosis transmembrane conductance regulator (Homo sapiens), sequence (P13569 whole entry, looked up): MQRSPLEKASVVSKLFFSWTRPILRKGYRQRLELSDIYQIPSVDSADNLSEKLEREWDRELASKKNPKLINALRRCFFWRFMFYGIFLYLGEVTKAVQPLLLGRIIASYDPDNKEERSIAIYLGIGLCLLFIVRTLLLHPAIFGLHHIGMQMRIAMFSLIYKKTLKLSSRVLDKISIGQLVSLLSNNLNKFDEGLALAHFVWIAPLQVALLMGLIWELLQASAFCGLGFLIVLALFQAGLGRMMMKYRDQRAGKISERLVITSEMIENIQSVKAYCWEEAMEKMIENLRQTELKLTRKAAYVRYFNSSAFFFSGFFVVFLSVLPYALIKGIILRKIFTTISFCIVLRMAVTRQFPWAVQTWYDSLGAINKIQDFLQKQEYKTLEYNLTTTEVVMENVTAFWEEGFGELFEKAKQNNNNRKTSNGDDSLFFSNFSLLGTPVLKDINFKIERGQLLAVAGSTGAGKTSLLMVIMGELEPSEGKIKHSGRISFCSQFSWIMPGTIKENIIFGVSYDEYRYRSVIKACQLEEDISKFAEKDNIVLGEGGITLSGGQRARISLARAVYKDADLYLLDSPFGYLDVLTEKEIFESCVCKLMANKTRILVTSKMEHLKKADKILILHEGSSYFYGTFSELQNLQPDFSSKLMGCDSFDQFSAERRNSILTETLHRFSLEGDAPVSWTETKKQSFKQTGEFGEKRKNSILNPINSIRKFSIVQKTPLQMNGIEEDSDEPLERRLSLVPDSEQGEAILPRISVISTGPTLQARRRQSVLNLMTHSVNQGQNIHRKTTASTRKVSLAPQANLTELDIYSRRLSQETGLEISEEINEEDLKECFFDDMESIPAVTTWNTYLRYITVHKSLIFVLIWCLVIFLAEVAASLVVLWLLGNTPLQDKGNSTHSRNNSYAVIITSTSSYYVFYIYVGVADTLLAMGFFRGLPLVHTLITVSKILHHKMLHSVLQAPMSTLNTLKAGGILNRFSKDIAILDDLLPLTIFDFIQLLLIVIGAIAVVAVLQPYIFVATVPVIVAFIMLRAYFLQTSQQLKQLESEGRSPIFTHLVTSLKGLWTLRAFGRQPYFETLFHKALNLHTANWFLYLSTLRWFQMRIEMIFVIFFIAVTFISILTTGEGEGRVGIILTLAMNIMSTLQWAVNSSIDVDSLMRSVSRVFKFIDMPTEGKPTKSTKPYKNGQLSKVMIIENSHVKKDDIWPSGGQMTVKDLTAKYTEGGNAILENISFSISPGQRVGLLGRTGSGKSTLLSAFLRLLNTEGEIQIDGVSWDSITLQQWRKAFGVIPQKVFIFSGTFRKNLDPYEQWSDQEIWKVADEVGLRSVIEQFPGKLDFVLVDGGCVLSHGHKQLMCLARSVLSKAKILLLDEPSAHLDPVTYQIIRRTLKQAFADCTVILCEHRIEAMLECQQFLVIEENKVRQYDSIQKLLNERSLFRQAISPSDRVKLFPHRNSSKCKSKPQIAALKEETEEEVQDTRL

inhibition [1]: inactive
inhibition (Pendrin (Homo sapiens)): inactive
IC50 [3]: 1000 nM
inhibition [5]: inactive
inhibition [6]: inactive
SMILES: CCOC(=O)c1nc(N(C)Cc2ccccc2)c2c(C)noc2n1
inhibition (Mus musculus [2]): Active
inhibition (Mus musculus [4]): Active
